Reference: article PMC6469399 (Chemistry (Weinheim an der Bergstrasse, Germany), 2019)

Key:
WT-CFTR [1] = biological target: T1, WT-CFTR (Homo sapiens, UniProt P13569); experiment: Patch clamp analysis, macroscopic currents in excised inside-out patch; format: biochemical
G551D-CFTR [2] = biological target: T2, G551D-CFTR (Homo sapiens, UniProt P13569, G551D); experiment: Ussing chamber potentiation assay, G551D CFBE41o- monolayers; format: cell-based
F508del-CFTR [3] = biological target: T3, F508del-CFTR (Homo sapiens, UniProt P13569, DEL508-508); format: cell-based
[4] = Metabolic stability in human hepatic microsomes; format: in vitro ADME
G551D-CFTR [5] = biological target: T2, G551D-CFTR; experiment: Ussing chamber potentiation assay, Fischer Rat Thyroid; format: cell-based
WT-CFTR [6] = biological target: T1, WT-CFTR; experiment: Ussing chamber potentiation assay, WT CFBE41o- monolayers; format: cell-based
F508del-CFTR [7] = biological target: T3, F508del-CFTR; experiment: TECC; format: cell-based; conditions: F508del CFBE41o- cells; % activity of the 3 μM VX-809 response
In short: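 F508del CFBE41o- monolayers were pre-incubated 24 h with a range of test-compound concentrations, with DMSO as vehicle and 3 μM VX-809 as positive control in every experiment. Equivalent current (ΔIeq) was recorded as AUC after forskolin (10 μM) + VX-770 (1 μM) stimulation, then CFTRinh-172 (20 μM) inhibition. Response is expressed as % of VX-809 response; n = 3–5; two-way ANOVA with Tukey test versus vehicle.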

Q: With CC(C)(C)c1cc(C(C)(C)C)c(NC(=O)c2c[nH]c3ccccc3c2=O)cc1O [VX-770, Ivacaftor] as the molecule, how does the EC50 (WT-CFTR [1]) read?
A: 0.0013 ± 0.0003 µM

Q: What about the “increase of current at lowest dose tested” value (WT-CFTR [1]; WT-CFTR patch clamp, 0.2 nM) of the same molecule?
A: ~ 12%

Q: And the EC50 (G551D-CFTR [2])?
A: 0.0777 ± 0.0272 µM

Q: And the “Maximal Response G551D CFBE” value (G551D-CFTR [2]; G551D CFBE41o-, % activity of the VX-770 response, Inactive = no statistically significant response above DMSO vehicle)?
A: 100.0%

Q: What about the EC50 (F508del-CFTR [3]) of the same molecule?
A: 1.89 ± 1.39 µM

Q: What about the “CLHEP, predicted hepatic clearance, human” value ([4]; calculated from CLINT, human) of the same molecule?
A: 14.4 mL min^−1 kg ^−1

Q: What about the “CLINT, intrinsic clearance in human hepatic microsomes” value ([4]; human hepatic microsomes) of the same molecule?
A: 45.6 mL min^−1 kg ^−1

Q: And the EC50 (G551D-CFTR [5])?
A: 0.428 ± 0.167 µM

Q: What about the “Maximal Response G551D FRT” value (G551D-CFTR [5]; G551D FRT cells, % activity of the VX-770 response, Inactive = no statistically significant response above DMSO vehicle) of the same molecule?
A: 100.0%

Q: And the EC50 (WT-CFTR [6])?
A: 0.0365 ± 0.0213 µM

Q: And the “Maximal Response WT CFBE” value (WT-CFTR [6]; WT CFBE41o-, % activity of the VX-770 response, Inactive = no statistically significant response above DMSO vehicle)?
A: 100.0%

Q: For COc1ccc(C2(C(=O)Nc3ccc(C)c(-c4cccc(C(=O)O)c4)n3)CC2)cc1 [compound 33], which “Maximal Response” value (F508del-CFTR [7]) is on record?
A: 49.9%
